Test results published in ChEMBL document CHEMBL3576819, “Design, synthesis, biological evaluation and molecular docking studies of phenylpropanoid derivatives as potent anti-hepatitis B virus agents” (Eur J Med Chem, 2015).

Experiments:
[1] = tested on: Hepatitis B virus; assay: Antiviral activity against Hepatitis B virus infected in human HepG2.2.15 cells assessed as inhibition of HBeAg secretion at 75 uM after 6 days by ELISA; type: functional; conditions: HepG2 2.2.15, 144 h
Procedure, shortened: (§1)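 HepG2.2.15 cells (MEM, 10% FBS, 380 µg/ml G418) seeded at 1×10^5 cells/ml, held 24 h at 37 °C, then treated with various drug concentrations; medium with drug renewed every 3 d for up to 9 d. Culture medium sampled on days 3, 6 and 9, stored at -20 °C, and assayed for secreted antigen. Lamivudine as positive control; IC50 = 50% inhibition of secretion; means of at least two experiments.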

[2] = tested on: Hepatitis B virus; assay: Antiviral activity against Hepatitis B virus infected in human HepG2.2.15 cells assessed as inhibition of HBsAg secretion at 37.5 uM after 3 days by ELISA; type: functional; conditions: HepG2 2.2.15, 72 h; procedure, shortened: as §1
[3] = tested on: Hepatitis B virus; assay: Antiviral activity against Hepatitis B virus infected in human HepG2.2.15 cells assessed as cell survival at 37.5 uM after 9 days (reference value: 100%); type: functional; conditions: HepG2 2.2.15, 216 h
Procedure, shortened: (§2)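 HepG2.2.15 cells (MEM, 10% FBS, 380 µg/ml G418, 37 °C, 5% CO2) seeded at 1×10^5 cells/ml, cultured 24 h, then exposed to various drug concentrations; drug-containing medium renewed every 3 d. OD read at 450 nm after 9 days; percent cell death calculated; CC50 = concentration killing 50% of cells. Means of at least two experiments.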

[4] = tested on: Hepatitis B virus; assay: Antiviral activity against Hepatitis B virus infected in human HepG2.2.15 cells assessed as inhibition of HBeAg secretion at 37.5 uM after 6 days by ELISA; type: functional; conditions: HepG2 2.2.15, 144 h; procedure, shortened: as §1
[5] = tested on: Hepatitis B virus; assay: Antiviral activity against Hepatitis B virus infected in human HepG2.2.15 cells assessed as inhibition of HBsAg secretion at 300 uM after 6 days by ELISA; type: functional; conditions: HepG2 2.2.15, 144 h; procedure, shortened: as §1
[6] = Cytotoxicity against human HepG2.2.15 cells assessed as cell death after 9 days by MTT assay; type: cell-based, HepG2 2.2.15; procedure, shortened: as §2
[7] = Selectivity index, ratio of CC50 for human HepG2.2.15 cells to IC50 for Hepatitis B virus infected in human HepG2.2.15 cells assessed as inhibition of HBeAg secretion; type: functional
Procedure, shortened: (§3)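 Selectivity index computed as CC50/IC50, with CC50 from cell death of HepG2.2.15 cells after 9 days of treatment (OD 450 nm) and IC50 from 50% inhibition of HBeAg or HBsAg secretion in the same cells; medium with drug renewed every 3 d.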

[8] = tested on: Hepatitis B virus; assay: Antiviral activity against Hepatitis B virus infected in human HepG2.2.15 cells assessed as inhibition of HBsAg secretion by ELISA; type: functional, organism-based; conditions: HepG2 2.2.15; procedure, shortened: as §1
[9] = tested on: Hepatitis B virus; assay: Antiviral activity against Hepatitis B virus infected in human HepG2.2.15 cells assessed as inhibition of HBeAg secretion at 150 uM after 9 days by ELISA; type: functional; conditions: HepG2 2.2.15, 216 h; procedure, shortened: as §1
[10] = tested on: Hepatitis B virus; assay: Antiviral activity against Hepatitis B virus infected in human HepG2.2.15 cells assessed as inhibition of HBeAg secretion at 75 uM after 9 days by ELISA; type: functional; conditions: HepG2 2.2.15, 216 h; procedure, shortened: as §1
[11] = tested on: Hepatitis B virus; assay: Antiviral activity against Hepatitis B virus infected in human HepG2.2.15 cells assessed as inhibition of HBsAg secretion at 75 uM after 3 days by ELISA; type: functional; conditions: HepG2 2.2.15, 72 h; procedure, shortened: as §1
[12] = tested on: Hepatitis B virus; assay: Antiviral activity against Hepatitis B virus infected in human HepG2.2.15 cells assessed as inhibition of HBeAg secretion at 150 uM after 6 days by ELISA; type: functional; conditions: HepG2 2.2.15, 144 h; procedure, shortened: as §1
[13] = tested on: Hepatitis B virus; assay: Antiviral activity against Hepatitis B virus infected in human HepG2.2.15 cells assessed as inhibition of HBsAg secretion at 75 uM after 6 days by ELISA; type: functional; conditions: HepG2 2.2.15, 144 h; procedure, shortened: as §1
[14] = tested on: Hepatitis B virus; assay: Antiviral activity against Hepatitis B virus infected in human HepG2.2.15 cells assessed as cell survival at 150 uM after 9 days (reference value: 100%); type: functional; conditions: HepG2 2.2.15, 216 h; procedure, shortened: as §2
[15] = tested on: Hepatitis B virus; assay: Antiviral activity against Hepatitis B virus infected in human HepG2.2.15 cells assessed as inhibition of HBeAg secretion at 75 uM after 3 days by ELISA; type: functional; conditions: HepG2 2.2.15, 72 h; procedure, shortened: as §1
[16] = tested on: Hepatitis B virus; assay: Antiviral activity against Hepatitis B virus infected in human HepG2.2.15 cells assessed as inhibition of HBsAg secretion at 75 uM after 9 days by ELISA; type: functional; conditions: HepG2 2.2.15, 216 h; procedure, shortened: as §1
[17] = tested on: Hepatitis B virus; assay: Antiviral activity against Hepatitis B virus infected in human HepG2.2.15 cells assessed as inhibition of HBsAg secretion at 150 uM after 6 days by ELISA; type: functional; conditions: HepG2 2.2.15, 144 h; procedure, shortened: as §1
[18] = tested on: Hepatitis B virus; assay: Antiviral activity against Hepatitis B virus infected in human HepG2.2.15 cells assessed as inhibition of HBsAg secretion at 150 uM after 3 days by ELISA; type: functional; conditions: HepG2 2.2.15, 72 h; procedure, shortened: as §1
[19] = tested on: Hepatitis B virus; assay: Antiviral activity against Hepatitis B virus infected in human HepG2.2.15 cells assessed as cell survival at 75 uM after 9 days (reference value: 100%); type: functional; conditions: HepG2 2.2.15, 216 h; procedure, shortened: as §2
[20] = tested on: Hepatitis B virus; assay: Antiviral activity against Hepatitis B virus infected in human HepG2.2.15 cells assessed as inhibition of HBsAg secretion at 150 uM after 9 days by ELISA; type: functional; conditions: HepG2 2.2.15, 216 h; procedure, shortened: as §1
[21] = tested on: Hepatitis B virus; assay: Antiviral activity against Hepatitis B virus infected in human HepG2.2.15 cells assessed as inhibition of HBeAg secretion at 300 uM after 6 days by ELISA; type: functional; conditions: HepG2 2.2.15, 144 h; procedure, shortened: as §1
[22] = tested on: Hepatitis B virus; assay: Antiviral activity against Hepatitis B virus infected in human HepG2.2.15 cells assessed as inhibition of HBeAg secretion at 37.5 uM after 3 days by ELISA; type: functional; conditions: HepG2 2.2.15, 72 h; procedure, shortened: as §1
[23] = tested on: Hepatitis B virus; assay: Antiviral activity against Hepatitis B virus infected in human HepG2.2.15 cells assessed as inhibition of HBeAg secretion at 37.5 uM after 9 days by ELISA; type: functional; conditions: HepG2 2.2.15, 216 h; procedure, shortened: as §1
[24] = Selectivity index, ratio of CC50 for human HepG2.2.15 cells to IC50 for Hepatitis B virus infected in human HepG2.2.15 cells assessed as inhibition of HBsAg secretion; type: functional; procedure, shortened: as §3
[25] = tested on: Hepatitis B virus; assay: Antiviral activity against Hepatitis B virus infected in human HepG2.2.15 cells assessed as inhibition of HBeAg secretion at 300 uM after 3 days by ELISA; type: functional; conditions: HepG2 2.2.15, 72 h; procedure, shortened: as §1
[26] = tested on: Hepatitis B virus; assay: Antiviral activity against Hepatitis B virus infected in human HepG2.2.15 cells assessed as inhibition of HBsAg secretion at 300 uM after 3 days by ELISA; type: functional; conditions: HepG2 2.2.15, 72 h; procedure, shortened: as §1
[27] = tested on: Hepatitis B virus; assay: Antiviral activity against Hepatitis B virus infected in human HepG2.2.15 cells assessed as cell survival at 300 uM after 9 days (reference value: 100%); type: functional; conditions: HepG2 2.2.15, 216 h; procedure, shortened: as §2
[28] = tested on: Hepatitis B virus; assay: Antiviral activity against Hepatitis B virus infected in human HepG2.2.15 cells assessed as inhibition of HBsAg secretion at 37.5 uM after 9 days by ELISA; type: functional; conditions: HepG2 2.2.15, 216 h; procedure, shortened: as §1
[29] = tested on: Hepatitis B virus; assay: Antiviral activity against Hepatitis B virus infected in human HepG2.2.15 cells assessed as inhibition of HBeAg secretion by ELISA; type: functional, organism-based; conditions: HepG2 2.2.15; procedure, shortened: as §1
[30] = tested on: Hepatitis B virus; assay: Antiviral activity against Hepatitis B virus infected in human HepG2.2.15 cells assessed as inhibition of HBsAg secretion at 300 uM after 9 days by ELISA; type: functional; conditions: HepG2 2.2.15, 216 h; procedure, shortened: as §1
[31] = tested on: Hepatitis B virus; assay: Antiviral activity against Hepatitis B virus infected in human HepG2.2.15 cells assessed as inhibition of HBeAg secretion at 150 uM after 3 days by ELISA; type: functional; conditions: HepG2 2.2.15, 72 h; procedure, shortened: as §1
[32] = tested on: Hepatitis B virus; assay: Antiviral activity against Hepatitis B virus infected in human HepG2.2.15 cells assessed as inhibition of HBeAg secretion at 300 uM after 9 days by ELISA; type: functional; conditions: HepG2 2.2.15, 216 h; procedure, shortened: as §1
[33] = tested on: Hepatitis B virus; assay: Antiviral activity against Hepatitis B virus infected in human HepG2.2.15 cells assessed as inhibition of HBsAg secretion at 37.5 uM after 6 days by ELISA; type: functional; conditions: HepG2 2.2.15, 144 h; procedure, shortened: as §1

Row | Compound | inhibition at 75 µM [1] | inhibition at 37.5 µM [2] | viability at 37.5 µM [3] | inhibition at 37.5 µM [4] | inhibition at 300 µM [5] | CC50 at 216 h [6] | Ratio CC50/IC50 [7] | IC50 [8] | inhibition at 150 µM [9] | inhibition at 75 µM [10] | inhibition at 75 µM [11] | inhibition at 150 µM [12] | inhibition at 75 µM [13] | viability at 150 µM [14] | inhibition at 75 µM [15] | inhibition at 75 µM [16] | inhibition at 150 µM [17] | inhibition at 150 µM [18] | viability at 75 µM [19] | inhibition at 150 µM [20] | other results
1 | COc1ccc(/C=C/C(=O)O/N=C/c2ccco2)cc1OC | 27.9% | 19.9% | 128% | 20% | 53.8% | 624 µM | 3.1 | 191 µM | 43.7% | 37.3% | 33.6% | 42% | 36.5% | 114% | 18.2% | 39.4% | 44.2% | 39.7% | 120% | 47.3% | inhibition at 300 µM [21]: 48.8%; inhibition at 37.5 µM [22]: 14.1%; inhibition at 37.5 µM [23]: 27%; Ratio CC50/IC50 [24]: 3.26; inhibition at 300 µM [25]: 41.8%; inhibition at 300 µM [26]: 47.2%; viability at 300 µM [27]: 103%; inhibition at 37.5 µM [28]: 21.2%; IC50 [29]: 202 µM; inhibition at 300 µM [30]: 55%; inhibition at 150 µM [31]: 30.4%; inhibition at 300 µM [32]: 56.6%; inhibition at 37.5 µM [33]: 20.8%
2 | O=C(/C=C/c1ccc2c(c1)OCO2)O/N=C/c1cccs1 | 32% | 20.4% | 112% | 20.6% | 87.5% | 266 µM | 2.26 | 75.8 µM | 51.5% | 42.9% | 32.1% | 46.1% | 45.4% | 92.2% | 25.7% | 52% | 63.2% | 46.3% | 105% | 63.1% | inhibition at 300 µM [21]: 63.2%; inhibition at 37.5 µM [22]: 15.9%; inhibition at 37.5 µM [23]: 25.4%; Ratio CC50/IC50 [24]: 3.51; inhibition at 300 µM [25]: 51.3%; inhibition at 300 µM [26]: 58.3%; viability at 300 µM [27]: 79.4%; inhibition at 37.5 µM [28]: 29.7%; IC50 [29]: 118 µM; inhibition at 300 µM [30]: 88.1%; inhibition at 150 µM [31]: 33.5%; inhibition at 300 µM [32]: 71.6%; inhibition at 37.5 µM [33]: 29.6%
